Test results from ChEMBL document CHEMBL1121808 (1981).
Peptide text beside a SMILES is read from it.

What was measured:
Assay type in all cases: functional
[1] = Relative potency expressed in percent to that of neurotensin was measured using guinea pig atria
How it was run: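 Both atria dissected free of ventricles, fat and blood; beating spontaneously under 0.5 g resting tension in 15-mL baths of oxygenated Krebs at 30 °C. Equilibrated 45–60 min before peptide exposure. Contractile force recorded isometrically via force-displacement transducer.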

[2] = Relative potency expressed in percent to that of neurotensin was measured using rat stomach strips assay
[3] = Relative potency expressed in percent to that of neurotensin was measured using perfused rat heart assay
How it was run: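 Male albino Wistar rats heparinized i.p. (2.5 mg/rat), then killed. Hearts perfused with filtered, oxygenated Krebs at 37 °C by peristaltic pump, flow raised over 5 min to 8 mL/min (perfusion pressure 70–90 mmHg). Stabilized 30 min before peptide infusion. Read-out: change in perfusion pressure via aortic-cannula side-arm transducer.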

Row | Compound | Relative potency [1] [%] | Relative potency [2] [%] | Relative potency [3] [%]
1 | CC[C@H](C)[C@H](NC(=O)[C@H](Cc1ccc(O)cc1)NC(=O)[C@@H]1CCCN1C(=O)[C@@H](C)NC(=O)[C@H](CCCN=C(N)N)NC(=O)[C@@H]1CCCN1C(=O)[C@H](CCCCN)NC(=O)[C@H](CC(N)=O)NC(=O)[C@H](CCC(=O)O)NC(=O)[C@H](Cc1ccc(O)cc1)NC(=O)[C@H](CC(C)C)NC(=O)[C@@H]1CCC(=O)N1)C(=O)N[C@@H](CC(C)C)C(=O)O | 2.6 | 1.5 | 0.3
2 | CC[C@H](C)[C@H](NC(=O)[C@H](Cc1ccc(O)cc1)NC(=O)[C@@H]1CCCN1C(=O)[C@H](CCCNC(=N)N)NC(=O)[C@@H](N)CCCNC(=N)N)C(=O)N[C@@H](CC(C)C)C(=O)O | 52 | 69 | 102
3 | CC[C@H](C)[C@H](NC(=O)[C@H](Cc1ccc(O)cc1)NC(=O)CNC(=O)[C@H](CCCN=C(N)N)NC(=O)[C@H](CCCN=C(N)N)NC(=O)[C@@H]1CCCN1C(=O)[C@H](CCCCN)NC(=O)[C@H](CC(N)=O)NC(=O)[C@H](CCC(=O)O)NC(=O)[C@H](Cc1ccc(O)cc1)NC(=O)[C@H](CC(C)C)NC(=O)[C@@H]1CCC(=O)N1)C(=O)N[C@@H](CC(C)C)C(=O)O | ~0.01 | ~0.01 | <0.01
4 | CC[C@H](C)[C@H](NC(=O)[C@H](Cc1ccc(O)cc1)NC(=O)[C@@H]1CCCN1C(=O)[C@H](CCCN=C(N)N)NC(=O)[C@H](CCCN=C(N)N)NC(=O)[C@@H]1CCCN1C(=O)[C@H](CCCCN)NC(=O)[C@H](CC(N)=O)NC(=O)[C@H](CCC(=O)O)NC(=O)[C@H](Cc1ccc(O)cc1)NC(=O)[C@@H](N)CC(C)C)C(=O)N[C@@H](CC(C)C)C(=O)O | 94 | 90 | 87
5 | CC[C@H](C)[C@H](NC(=O)[C@H](Cc1ccc(O)cc1)NC(=O)[C@@H]1CCCN1C(=O)[C@H](CCCN=C(N)N)NC(=O)[C@H](CCCN=C(N)N)NC(=O)[C@@H]1CCCN1C(=O)[C@H](CCCCN)NC(=O)[C@H](CC(N)=O)NC(=O)[C@H](CCC(=O)O)NC(=O)[C@H](Cc1ccc(O)cc1)NC(=O)[C@H](CC(C)C)NC(=O)[C@@H]1CCC(=O)N1)C(=O)O | 0.09 | 0.65 | 0.03
6 | CC[C@H](C)[C@H](NC(=O)[C@H](C)NC(=O)[C@@H]1CCCN1C(=O)[C@H](CCCN=C(N)N)NC(=O)[C@H](CCCN=C(N)N)NC(=O)[C@@H]1CCCN1C(=O)[C@H](CCCCN)NC(=O)[C@H](CC(N)=O)NC(=O)[C@H](CCC(=O)O)NC(=O)[C@H](Cc1ccc(O)cc1)NC(=O)[C@H](CC(C)C)NC(=O)[C@@H]1CCC(=O)N1)C(=O)N[C@@H](CC(C)C)C(=O)O | <0.01 | 0.01 | 0.01
7 | CC[C@H](C)[C@H](NC(=O)[C@@H](Cc1c[nH]c2ccccc12)NC(=O)[C@@H]1CCCN1C(=O)[C@H](CCCN=C(N)N)NC(=O)[C@H](CCCN=C(N)N)NC(=O)[C@@H]1CCCN1C(=O)[C@H](CCCCN)NC(=O)[C@H](CC(N)=O)NC(=O)[C@H](CCC(=O)O)NC(=O)[C@H](Cc1ccc(O)cc1)NC(=O)[C@H](CC(C)C)NC(=O)[C@@H]1CCC(=O)N1)C(=O)N[C@@H](CC(C)C)C(=O)O | 0.01 | 0.64 | 0.1
8 | CC(C)C[C@H](NC(=O)[C@@H]1CCC(=O)N1)C(=O)N[C@@H](Cc1ccc(O)cc1)C(=O)N[C@@H](CCC(=O)O)C(=O)N[C@@H](CC(N)=O)C(=O)N[C@@H](CCCCN)C(=O)N1CCC[C@H]1C(=O)N[C@@H](CCCN=C(N)N)C(=O)N[C@@H](CCCN=C(N)N)C(=O)N1CCC[C@H]1C(=O)O | 0 | 0 | 0
9 | CC[C@H](C)[C@H](NC(=O)[C@H](Cc1c[nH]c2ccccc12)NC(=O)[C@@H]1CCCN1C(=O)[C@H](CCCN=C(N)N)NC(=O)[C@H](CCCN=C(N)N)NC(=O)[C@@H]1CCCN1C(=O)[C@H](CCCCN)NC(=O)[C@H](CC(N)=O)NC(=O)[C@H](CCC(=O)O)NC(=O)[C@H](Cc1ccc(O)cc1)NC(=O)[C@H](CC(C)C)NC(=O)[C@@H]1CCC(=O)N1)C(=O)N[C@@H](CC(C)C)C(=O)O | 3.2 | 130 | 102
10 | CC[C@H](C)[C@H](NC(=O)[C@H](Cc1ccccc1)NC(=O)[C@@H]1CCCN1C(=O)[C@H](CCCN=C(N)N)NC(=O)[C@H](CCCN=C(N)N)NC(=O)[C@@H]1CCCN1C(=O)[C@H](CCCCN)NC(=O)[C@H](CC(N)=O)NC(=O)[C@H](CCC(=O)O)NC(=O)[C@H](Cc1ccc(O)cc1)NC(=O)[C@H](CC(C)C)NC(=O)[C@@H]1CCC(=O)N1)C(=O)N[C@@H](CC(C)C)C(=O)O | 15 | 16 | 1.4
11 | CC(C)C[C@H](NC(=O)[C@@H]1CCC(=O)N1)C(=O)N[C@@H](Cc1ccc(O)cc1)C(=O)N[C@@H](CCC(=O)O)C(=O)N[C@@H](CC(N)=O)C(=O)N[C@@H](CCCCN)C(=O)N1CCC[C@H]1C(=O)N[C@@H](CCCN=C(N)N)C(=O)N[C@@H](CCCN=C(N)N)C(=O)N1CCC[C@H]1C(=O)N[C@@H](Cc1ccc(O)cc1)C(=O)O | <0.01 | <0.01 | <0.01
12 | CC[C@H](C)[C@H](NC(=O)[C@H](Cc1ccc(O)cc1)NC(=O)[C@@H]1CCCN1C(=O)[C@H](CCCN=C(N)N)NC(=O)[C@H](CCCN=C(N)N)NC(=O)[C@@H]1CCCN1C(=O)[C@@H](N)CCCCN)C(=O)N[C@@H](CC(C)C)C(=O)O | 73 | 78 | 84
13 | CC[C@H](C)[C@H](NC(=O)[C@@H](Cc1ccccc1)NC(=O)[C@@H]1CCCN1C(=O)[C@H](CCCN=C(N)N)NC(=O)[C@H](CCCN=C(N)N)NC(=O)[C@@H]1CCCN1C(=O)[C@H](CCCCN)NC(=O)[C@H](CC(N)=O)NC(=O)[C@H](CCC(=O)O)NC(=O)[C@H](Cc1ccc(O)cc1)NC(=O)[C@H](CC(C)C)NC(=O)[C@@H]1CCC(=O)N1)C(=O)N[C@@H](CC(C)C)C(=O)O | ~0.01 | ~0.02 | <0.01
14 | CC[C@H](C)[C@H](NC(=O)[C@H](CC(C)C)NC(=O)[C@@H]1CCCN1C(=O)[C@H](CCCN=C(N)N)NC(=O)[C@H](CCCN=C(N)N)NC(=O)[C@@H]1CCCN1C(=O)[C@H](CCCCN)NC(=O)[C@H](CC(N)=O)NC(=O)[C@H](CCC(=O)O)NC(=O)[C@H](Cc1ccc(O)cc1)NC(=O)[C@H](CC(C)C)NC(=O)[C@@H]1CCC(=O)N1)C(=O)N[C@@H](CC(C)C)C(=O)O | < 0.01 | ~0.03 | 0.01
15 | CC[C@H](C)[C@H](NC(=O)[C@H](Cc1ccc(O)cc1)NC(=O)[C@@H]1CCCN1C(=O)[C@@H](N)CCCN=C(N)N)C(=O)N[C@@H](CC(C)C)C(=O)O | 1.3 | 11 | 1.6
16 | CC[C@H](C)[C@H](NC(=O)[C@H](Cc1ccc(O)cc1)NC(=O)[C@@H]1CCCN1)C(=O)N[C@@H](CC(C)C)C(=O)O (H-PYIL-OH) | 0 | 0 | 0
17 | H-ENKPRRPYIL-OH | 99 | 85 | 92
18 | H-PRRPYIL-OH | 49 | 65 | 59
19 | H-YENKPRRPYIL-OH | 84 | 90 | 85
